The source of these data is PubChem BioAssay.

Experiment [1] can be described thus: nonspecific flux increase, KCNQ1-free cells – parental CHO cells, counter-screen for KCNQ1 potentiator project (AID 493006;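 active = duplicate-averaged activation above buffer control mean plus 5 SD of those controls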;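 for activation: fluorescence ratio of max minus min over baseline after K+ and Tl+ depolarization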). To be noted: parental CHO-K1 cells, FluxOR thallium flux, at 10 µM; active compounds read high. Put shortly: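 Benchmarks – buffer and R-L3 controls · Assay system – untransfected host CHO-K1 cells with FluxOR thallium dye · Measure – fluorescence change ratio scaled 0% buffer, 100% R-L3 · Technique – kinetic thallium-flux fluorescence · Timing – overnight 37 °C plating, 90 min RT dye, 20 min compound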
A general note: The purpose of a counterscreen is to sort out artefacts and off-target activity.

In experiment [2] the target is Potassium voltage-gated channel subfamily KQT member 1 (Homo sapiens) (UniProt P51787). The experiment in a line: enhancement of KCNQ1 channel thallium flux – FluxOR thallium flux, CHO cells, duplicates, confirmation (AID 493007;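 active = potentiation averaged over duplicate wells exceeding buffer-only control mean by more than 3 SD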;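 for outcome: cells depolarized by a potassium plus thallium sulfate stimulus after compound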). To be noted: KCNQ1 cell line, FluxOR thallium flux fluorescence, at 10 µM; active compounds read high, % of reference activator effect, buffer zero. Put shortly:
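Material: CHO cells stably expressing the KCNQ1 potassium channel / Times: dye 90 min then compound 20 min, both at room temperature / Detection: kinetic thallium influx fluorescence with FluxOR dye, 10 s baseline, 110 s post-stimulus / Benchmarks: buffer-only wells as 0% and R-L3 activator as 100% / Replicates: each compound tested in duplicate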

The target of experiment [3] is Potassium voltage-gated channel subfamily KQT member 2 (Rattus norvegicus) (UniProt O88943). The experiment in a line: KCNQ2 thallium flux enhancement – KCNQ2-CHO-K1 cells, selectivity assay for KCNQ1 potentiator project (AID 493009;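 active = mean duplicate potentiation above the buffer control mean plus 5 SD of buffer wells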;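 note: assay conditions were tuned for KCNQ1 rather than KCNQ2 modulators; signal is max minus min fluorescence divided by baseline after thallium stimulus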). To be noted: FluxOR thallium flux fluorescence, at 10 µM; active compounds read high, scaled: buffer 0, activator control 100.
Sequence of Potassium voltage-gated channel subfamily KQT member 2 (Rattus norvegicus) (O88943 whole entry, looked up): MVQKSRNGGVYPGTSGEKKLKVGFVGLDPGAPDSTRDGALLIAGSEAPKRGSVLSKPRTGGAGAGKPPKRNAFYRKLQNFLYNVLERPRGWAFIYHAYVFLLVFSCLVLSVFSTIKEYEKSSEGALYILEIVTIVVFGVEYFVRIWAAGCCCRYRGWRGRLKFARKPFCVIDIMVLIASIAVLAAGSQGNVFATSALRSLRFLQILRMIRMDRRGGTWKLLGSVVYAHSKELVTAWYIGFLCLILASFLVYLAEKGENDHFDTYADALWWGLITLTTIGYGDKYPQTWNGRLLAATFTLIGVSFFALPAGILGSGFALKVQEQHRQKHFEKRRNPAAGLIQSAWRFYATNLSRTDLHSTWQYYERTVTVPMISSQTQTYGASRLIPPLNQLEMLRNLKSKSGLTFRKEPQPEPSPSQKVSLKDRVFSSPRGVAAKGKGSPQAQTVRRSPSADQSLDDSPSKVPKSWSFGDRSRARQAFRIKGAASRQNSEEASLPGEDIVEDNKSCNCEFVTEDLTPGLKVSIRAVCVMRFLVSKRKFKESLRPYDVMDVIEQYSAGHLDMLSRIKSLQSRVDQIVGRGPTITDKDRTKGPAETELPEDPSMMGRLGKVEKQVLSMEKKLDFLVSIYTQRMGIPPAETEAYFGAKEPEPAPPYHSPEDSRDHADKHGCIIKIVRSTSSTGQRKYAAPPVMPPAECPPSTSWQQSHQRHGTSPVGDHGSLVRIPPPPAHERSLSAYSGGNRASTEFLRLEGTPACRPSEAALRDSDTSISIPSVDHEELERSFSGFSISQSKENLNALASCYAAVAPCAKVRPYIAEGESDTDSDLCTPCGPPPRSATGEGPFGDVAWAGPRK
The target of experiment [4] is Potassium voltage-gated channel subfamily KQT member 1 (Homo sapiens) (UniProt P51787). In words: KCNQ1 activators by electrophysiology – IonWorks patch clamp, KCNQ1-CHO cells, orthogonal assay for KCNQ1 potentiator project, confirmation (AID 493184).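 For current potentiation: percent change of the same well's current before compound addition so 0% = no change.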 Conditions: automated patch clamp current, at 10 µM; active compounds read high. Put shortly:
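Probe or stimulus: depolarizing pulse to +40 mV from -90 mV; Material: CHO cells carrying KCNQ1; Compound: one dose, 10 µM final; Signal: automated voltage clamp, amphotericin B perforated patch; Read-out basis: percent current increase versus pre-compound level; Buffer or medium: pH 7.4 external bath; Replication: duplicates.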
Background: In patch-clamp work, channel activity is measured electrically.

SMILES strings stand for the structures. The source made the active and inactive calls.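 Rule for the calls, unless noted: active = current rise at least 3 SD above the untreated control mean in each of two repeat wells; inactive = the rest.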

Sequence of Potassium voltage-gated channel subfamily KQT member 1 (Homo sapiens) (P51787 whole entry, looked up): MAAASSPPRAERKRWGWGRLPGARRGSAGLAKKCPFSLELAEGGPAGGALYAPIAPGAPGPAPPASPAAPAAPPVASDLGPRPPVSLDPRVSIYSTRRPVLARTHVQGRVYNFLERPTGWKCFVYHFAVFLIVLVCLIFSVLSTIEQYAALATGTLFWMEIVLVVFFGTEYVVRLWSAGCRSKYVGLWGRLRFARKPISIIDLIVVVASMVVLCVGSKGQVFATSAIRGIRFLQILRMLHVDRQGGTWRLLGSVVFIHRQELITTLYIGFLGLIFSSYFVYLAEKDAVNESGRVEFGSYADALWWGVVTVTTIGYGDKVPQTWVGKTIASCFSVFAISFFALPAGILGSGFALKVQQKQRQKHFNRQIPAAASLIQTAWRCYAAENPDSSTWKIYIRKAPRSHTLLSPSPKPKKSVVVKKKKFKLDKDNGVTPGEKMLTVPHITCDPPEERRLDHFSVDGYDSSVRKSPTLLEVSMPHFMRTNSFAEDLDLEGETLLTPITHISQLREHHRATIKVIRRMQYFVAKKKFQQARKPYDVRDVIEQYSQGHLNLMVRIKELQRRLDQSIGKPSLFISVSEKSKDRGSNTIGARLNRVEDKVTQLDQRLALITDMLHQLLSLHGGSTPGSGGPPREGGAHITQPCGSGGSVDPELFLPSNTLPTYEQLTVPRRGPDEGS

As for `CC(C)(C)c1cc(-c2csc(Nc3ccccc3)[n+]2Cc2ccc(C(=O)O)cc2)cc(C(C)(C)C)c1O`, the activation in experiment [1] was 327% (active). The potentiation was 54.5% (active) in experiment [2] and 198% (active) in experiment [3]. Also, in experiment [4], the result was inactive.

With `O=C(/C=C/c1ccccc1Cl)c1ccccc(=O)c1O`, the activation in experiment [1] was 214% (active). For the same compound, the values for the potentiation in experiment [2] and in experiment [3] were 134% (active) and 374% (active), respectively. Besides, in experiment [4], the result was inactive.

For the compound `O=S(=O)(CC(CN1CCCC1)N1CCCC1)c1ccc2ccccc2c1` (stereo not given), the outcome in experiment [1], in experiment [2], in experiment [3] and in experiment [4] was inactive.

As to `CCOC(=O)c1[nH]c(C=O)c(C(=O)OCC)c1C`, the result in experiment [1], in experiment [2], in experiment [3] and in experiment [4] was inactive.

Turning to `CC1=NN(C(=O)c2csc(C(C)C)c2)C(O)(C(F)(F)F)C1` (stereo not given), the activation in experiment [1] was 164% (active). Moreover, the results for the potentiation in experiment [2] and in experiment [3] were 61.5% (active) and 178% (active), respectively. Further, in experiment [4], the result was inactive.

For `COc1ccc(OC)c(/C=C2\SC(=S)N(NS(=O)(=O)c3ccc(C)cc3)C2=O)c1`, the activation in experiment [1] was 166% (active). For the same compound, the potentiation was 102% (active) in experiment [2] and 240% (active) in experiment [3]. Also, the current potentiation in experiment [4] was 47.4% (active).

For the compound `Cc1ccc(OCc2n[nH]c(=S)n2-c2ccc(Br)cc2)cc1`, the outcome in experiment [1] and in experiment [4] was inactive. The potentiation was 22.5% (active) in experiment [2] and 146% (active) in experiment [3].

With `CCC1(c2ccccc2)NC(=S)N(c2ccc(C)cc2)N1` (stereo not given), the activation in experiment [1] is 392% (active). For the same compound, the potentiation is 198% (active) in experiment [2] and 522% (active) in experiment [3]. In experiment [4], the outcome was inactive.

For `CCOc1ccc(-n2cc(-c3ccccc3)c3c(=S)nc[nH]c32)cc1`, in experiment [1], the activation was 337% (active). Also, the potentiation is 192% (active) in experiment [2] and 389% (active) in experiment [3]. Moreover, the result in experiment [4] was inactive.

Take `Oc1ccc(CN2CCCCC2)c2cccnc12`: in experiment [1], the activation was 170% (active). In addition, the potentiation in experiment [2] is 47% (active); in experiment [3], 144% (active). Also, in experiment [4], the outcome was inactive.

As to `COc1ccc(N2CCN(CC(=O)Nc3nc(C)cs3)CC2)cc1`, the result in experiment [1], in experiment [2], in experiment [3] and in experiment [4] was inactive.

`O=C(NC(=S)N1CCCC(C(F)(F)F)C1)c1ccc(F)cc1` (stereo not given): in experiment [1], the activation was 296% (active). Moreover, the potentiation in experiment [2] is 66.5% (active); in experiment [3], 260% (active). The outcome in experiment [4] was inactive.

For `C#CCOCCOCCOCCNc1nc(N2CCN(C(=O)C([C@@H](C)CC)n3cc(C(N)Cc4ccc(O)cc4)nn3)CC2)nc(N2CCN(C(=O)[C@H](CCC(=O)O)n3cc(C(N)CC(C)C)nn3)CC2)n1` (stereo not given in full), the result in experiment [1], in experiment [2], in experiment [3] and in experiment [4] was inactive.

Turning to `COc1ccc(C(=O)NNC(=O)C(=O)Nc2ccc(C)cc2)cc1`, in experiment [1], the activation was 254% (active). For the same compound, the potentiation in experiment [2] is 123% (active); in experiment [3], 380% (active). In addition, the result in experiment [4] was inactive.

As for `COc1ccccc1-c1nc(C#N)c(N2CC(C)CC(C)C2)o1` (stereo not given), the result in experiment [1], in experiment [2], in experiment [3] and in experiment [4] was inactive.

Consider `Cc1cc(Cl)ccc1OCc1n[nH]c(=S)n1C1CCCCC1`, for which the activation in experiment [1] was 190% (active). Besides, the potentiation is 129% (active) in experiment [2] and 212% (active) in experiment [3]. Besides, in experiment [4], the result was inactive.

Take `O=C(NC(=S)NCCc1ccccc1)c1cccc(Cl)c1`: the activation in experiment [1] was 182% (active). The potentiation is 141% (active) in experiment [2] and 342% (active) in experiment [3]. Further, the result in experiment [4] was inactive.

With `CC(C)(C)NC(=O)C(=O)NNC(=O)c1cccc(Br)c1`, the activation in experiment [1] is 242% (active). For the same compound, the potentiation in experiment [2] is 34% (active); in experiment [3], 229% (active). Besides, in experiment [4], the outcome was inactive.

Consider `C/C(CCc1oc2c(Br)cc(Br)cc2c1-c1ccc(C)o1)=N\O`, for which the outcome in experiment [1], in experiment [2], in experiment [3] and in experiment [4] was inactive.

Turning to `COc1ccc(CNC(=O)C2CC(c3cccc(OC)c3)=NO2)cc1` (stereo not given), the result in experiment [1], in experiment [2], in experiment [3] and in experiment [4] was inactive.

Take `CCc1ccc2nc(N(CCCN(C)C)C(=O)c3ccc(S(=O)(=O)N4CCCc5ccccc54)cc3)sc2c1`: the outcome in experiment [1], in experiment [2], in experiment [3] and in experiment [4] was inactive.

Turning to `C/C(=N/NC(=S)Nc1cccc(C)c1)c1cccc([N+](=O)[O-])c1`, the outcome in experiment [1], in experiment [3] and in experiment [4] was inactive. Besides, the potentiation in experiment [2] was 44.5% (active).

As for `COc1ccc(Nc2nc(-c3sc(C)nc3C)cs2)c(OC)c1`, the result in experiment [1], in experiment [2], in experiment [3] and in experiment [4] was inactive.

With `CCOC(=O)/C(C)=N/NC(=O)c1cccc([N+](=O)[O-])c1`, the activation in experiment [1] is 170% (active). The results for the potentiation in experiment [2] and in experiment [3] were 49% (active) and 206% (active), respectively. Moreover, the outcome in experiment [4] was inactive.

In the case of `Cc1[nH][nH]c(=O)c1C(c1ccc(-c2ccc(F)cc2)o1)c1c(C)[nH][nH]c1=O`, the outcome in experiment [1], in experiment [2], in experiment [3] and in experiment [4] was inactive.

Regarding `CCCCn1c(-c2csc3c2CCC(C)C3)n[nH]c1=S` (stereo not given), in experiment [1], the activation was 145% (active). Also, the figures for the potentiation in experiment [2] and in experiment [3] were 75.5% (active) and 150% (active), respectively. Besides, the result in experiment [4] was inactive.

Consider `CC(=O)c1ccc(OCc2cc(C(=O)N(C)Cc3nc4c(C)cccc4[nH]3)no2)cc1`, for which the result in experiment [1], in experiment [3] and in experiment [4] was inactive. In experiment [2], the potentiation is 18% (active).

As for `O=C(c1cc(COc2ccc3ncccc3c2)on1)N1CCCC(O)C1` (stereo not given), the outcome in experiment [1], in experiment [2], in experiment [3] and in experiment [4] was inactive.

As for `O=C(NC(=S)NCc1ccccc1)c1cccs1`, the activation in experiment [1] is 167% (active). In addition, the potentiation in experiment [2] was 81% (active); in experiment [3], 232% (active). For the same compound, the outcome in experiment [4] was inactive.

As to `O=C(Nc1nnc(-c2ccc(Cl)cc2)o1)c1ccccc1Br`, the activation in experiment [1] was 228% (active). Moreover, the potentiation in experiment [2] is 86.5% (active); in experiment [3], 234% (active). Moreover, the result in experiment [4] was inactive.
